# Results as given in paper PMC8671219 (Arthritis & Rheumatology (Hoboken, N.j.), 2021).
# Where two headings read alike, the source gives them in different places.
# How the values were obtained:
# [1] = tested on: human primary cell cocultures (4H, LPS, SAg, BT, MyoF, /Mphg); assay: BioMAP Diversity Plus Panel; format: cell-based; settings: multicellular human primary cell systems
# Summary of the method: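 An external provider ran BioMAP Diversity Plus profiling with each compound at the noted concentrations, scoring multiple end points per system. The systems were venular endothelial cells (4H), PBMC plus endothelial cells with LPS, PBMC plus endothelial cells with superantigen, B cells plus PBMC (BT), lung fibroblasts (MyoF), and macrophages plus venular endothelial cells. Etanercept and tofacitinib served as comparators.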
# [2] = tested on: R848 induced TNF in human whole blood; assay: Human whole blood cytokine release assay; format: cell-based
# Summary of the method: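 Heparin-anticoagulated whole blood (human, mouse or rat), or PBMC derived from it, was incubated with test compound and then exposed to TLR ligand. Cytokines were measured by Meso Scale Discovery immunoassay. EC50 and Hill slope were fitted from concentration–response data, and free-drug potency was derived using measured protein binding values.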
# [3] = tested on: nuclear localization of IRF-5 in PBMCs; assay: Monocyte IRF5 nuclear localization assay; format: cell-based, human; settings: 100 nM, 2 hours
# Summary of the method: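 Healthy-volunteer PBMCs were incubated with 100 nM test compound or none, then stimulated with R848 or SLE patient sera for 2 hours at 37°C. IRF-5 nuclear translocation was quantified by Amnis imaging cytometry.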
# [4] = tested on: human macrophages stimulated with ACPA immune complexes; assay: Macrophage ACPA-IC induced TNFα assay; format: cell-based; settings: 100 nM inhibitor, 11 donors, mean ± SEM
# Summary of the method: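 Human macrophages from 11 donors were preincubated with 100 nM inhibitor and then stimulated with anti-citrullinated protein antibody immune complexes. TNF in supernatants was measured by immunoassay and expressed as % of DMSO-only treatment (mean ± SEM), compared by paired t-test.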
# [5] = tested on: human RA fibroblast-like synoviocytes; assay: Human RA-FLS assay; format: cell-based; settings: 100 nM
# Summary of the method: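 Human RA fibroblast-like synoviocytes were incubated with 100 nM test compound or vehicle before adding 0.1 ng/ml IL-1β. IL-6, IL-8 and MMP-1 in supernatants were measured by Meso Scale Discovery assay and expressed as percent of vehicle control, separately per donor.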
# [6] = tested on: rat collagen-induced arthritis; assay: Rat collagen-induced arthritis model of RA; format: in vivo; settings: rat CIA; PF-06650833 3 mg/kg twice daily or tofacitinib 10 mg/kg daily, oral, 7 days; vehicle 0.786 ± 0.043; mean ± SEM, n = 10
# [7] = tested on: human B cells primed with IFNα and stimulated with R848; assay: B cell maturation assay; format: cell-based
# Summary of the method: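 Human B cells were isolated from Leukopaks and preincubated with 100 nM test compound, then given IFNα plus R848. Supernatants were harvested at 24 h for IL-6 and at 72 h for IL-10. Values are % of control; n = 6 donors, compared by paired t-test.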
# [8] = tested on: human plasmacytoid dendritic cells; assay: Plasmacytoid DC stimulation with SLE neutrophil supernatants; format: cell-based; settings: 200 nM preincubation; 24 hours; n = 5
# Summary of the method: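 SLE patient neutrophils were induced to undergo NETosis with R837, and their supernatants were collected. Plasmacytoid DCs were FACS-sorted from the DC fraction of healthy-volunteer buffy coats. They were cultured in 40% neutrophil supernatant with or without 200 nM test compound for 24 hours. CD83 was measured by flow cytometry against isotype control; n = 5.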
# [9] = tested on: human PBMCs stimulated with SLE immune complexes; assay: SLE-IC assay; format: cell-based; settings: 100 nM, 24 hours
# Summary of the method: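 SLE immune complexes were made by purifying IgG from plasma of an anti-RNP/anti-dsDNA-positive SLE patient and mixing it with apoptotic cells. Human PBMCs were stimulated with these complexes with or without 100 nM test compound for 24 hours. IFNα in supernatant was measured by ELISA, and RSAD2, USP18 and GBP1 by qRT-PCR as relative quantification. n = 5 donors; analysed by 2-way ANOVA.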
# [10] = tested on: pristane-induced lupus in BALB/c mice; assay: Pristane in vivo model of SLE; parameters: species or system mouse
# MRL/lpr mice = assay: MRL/lpr in vivo model of SLE; parameters: species or system mouse
# [11] = tested on: whole blood 21-gene IFN gene signature; assay: Interferon signature modulation in Phase 1 MAD study in healthy volunteers; format: in vivo, human; settings: 300 mg modified-release qd
# Summary of the method: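 In a randomized, double-blind phase I multiple-ascending-dose study, healthy volunteers received modified-release test compound 300 mg once daily (n = 7) or placebo (n = 11) for 14 days. PAXgene whole blood was drawn on day 0 before the first dose and on day 14 before the last dose. RNA was sequenced, and an equally weighted 21-gene IFN signature was scored as percent change, day 14 versus day 0.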
# [12] = tested on: C-reactive protein (CRP) levels; settings: healthy volunteers; modified-release 300 mg daily; day 14; cited from earlier work
# [13] = tested on: active rheumatoid arthritis; settings: patients with active RA and inadequate response to methotrexate; cited from earlier work
molecule,measurement,setting,value
Etanercept,BioMAP phenotypic profile of inflammatory readouts,[1],predominant activity in the myofibroblast‐ and macrophage‐containing assays
"CC[C@@H]1[C@H](F)C(=O)N[C@@H]1COc1nccc2cc(C(N)=O)c(OC)cc12 [PF‐06650833, 1‐{[(2S,3S,4S)‐3‐Ethyl‐4‐fluoro‐5‐oxopyrrolidin‐2‐yl]methoxy}‐7‐methoxyisoquinoline‐6‐carboxamide]",EC50,[2]; read-out: EC50 values across the preclinical assays,2 to 10 nM
same,IC50,"[2]; read-out: IC50 total, human whole blood R848 induced TNF",8.8 nM
same,nuclear localization of IRF-5 stimulated by R848,"[3]; without compound 23.0 ± 13.0, n = 3",6.8 ± 4.4%
same,IRF-5 nuclear localization in response to SLE patient sera,"[3]; without compound 38.6 ± 18.4, n = 12",24.2 ± 13.0%
same,"ACPA IC-induced TNF release, % of that seen with DMSO treatment alone",[4],57.5 ± 17.9%
same,IL-1-induced cytokines in RA FLS,[5],did not inhibit
same,MMP induction by IL-1β in RA FLS,[5],able to block
same,cytokine and matrix metalloproteinase (MMP) release in response to all ligands profiled,[5]; RA FLS,substantially reduced
same,BioMAP phenotypic profile of inflammatory readouts,[1],greatest inhibition of inflammatory readouts in assays of innate immunity
same,paw volume on day 7,[6],0.555 ± 0.034 mL
same,activity at 0.1 µM,"[7]; 24 h, read-out: B cell IL-6 production, % of control",50 ± 16.7%
same,activity at 0.1 µM,"[7]; 72 h, read-out: B cell IL-10 production, % of control",41.3 ± 7.1%
same,pDC CD83 up-regulation induced by neutrophil DAMPs,[8],significantly inhibited
same,IFNα release from PBMCs stimulated with SLE ICs,[9]; n = 5 donors,inhibited IFNα release in all donors
same,"induction of 3 IFN-responsive genes (RSAD2, USP18, and GBP1)","[9]; SLE ICs, PBMCs",inhibited
same,anti-SSA IgG at week 20,"[10]; 200mpk in chow weeks 8-20, control 7,693 ± 1,241","2,726 ± 494 units/ml"
same,anti-RNP IgG at week 20,"[10]; 200mpk in chow weeks 8-20, control 18,127 ± 7,902","3,730 ± 2,861 units/ml"
same,mean PAS area per tuft,"[10]; kidney, week 20, pristane alone 1,252 ± 45, n = 8","1,045 ± 47 μm^2"
same,C3 and IgG deposition by immunohistochemistry,"MRL/lpr mice; 200mg/kg in chow, 12-13 weeks",significantly reduced
same,anti-SSA,"MRL/lpr mice; 200mg/kg in chow, 12-13 weeks",trends toward reductions
same,anti-dsDNA,"MRL/lpr mice; 200mg/kg in chow, 12-13 weeks",trends toward reductions
same,anti-histone IgG,"MRL/lpr mice; 200mg/kg in chow, 12-13 weeks",significantly reduced
same,glomerular nephropathy,"MRL/lpr mice; 200mg/kg in chow, 12-13 weeks",significantly reduced
same,glomerular nuclear area by image analysis,"MRL/lpr mice; 200mg/kg in chow, 12-13 weeks",significantly reduced
same,glomerular tuft area by image analysis,"MRL/lpr mice; 200mg/kg in chow, 12-13 weeks",significantly reduced
same,histologic kidney inflammation,"MRL/lpr mice; 200mg/kg in chow, 12-13 weeks",significantly reduced
same,lymphadenopathy,"MRL/lpr mice; 200mg/kg in chow, 12-13 weeks",significantly reduced
same,splenomegaly,"MRL/lpr mice; 200mg/kg in chow, 12-13 weeks",trends toward reductions
same,tubular injury,"MRL/lpr mice; 200mg/kg in chow, 12-13 weeks",trends toward reductions
same,subjects with negative change of IFN gene score between day 0 and day 14,[11],6 of 7
same,"reduction of IFN gene signature, median percent change day 14 vs day 0","[11]; 14 days, n = 7, placebo +9.1%",28.8%
same,difference in IFN gene signature change vs placebo,[11]; day 14,−37.9%
same,CRP levels,[12],statistically significant reductions
same,disease activity in phase II study,[13],significant effects on disease activity
"C[C@@H]1CCN(C(=O)CC#N)C[C@@H]1N(C)c1ncnc2[nH]ccc12 [tofacitinib, reference compound]",BioMAP phenotypic profile of inflammatory readouts,[1],no impact on assays of innate immunity
same,paw volume on day 7,[6],0.371 ± 0.044 mL
"N#CN1CCCC(n2nc(-c3ccc(Oc4ccc(F)cc4F)cc3)c(C(N)=O)c2N)C1 (stereo not drawn) [PF‐06250112, reference compound]",all renal histologic pathology end points other than PAS area per tuft,MRL/lpr mice; 30 mg/kg PO qd,significantly reduced
same,autoantibody titers,MRL/lpr mice; 30 mg/kg PO qd,significantly reduced
